ChEMBL document CHEMBL1275449, “Potent in vitro antifungal activities of naturally occurring acetylenic acids” (Antimicrob Agents Chemother, 2008)
Converted amounts (≈) assume the structure as drawn. The source made the active and inactive calls. The rule behind the calls is not given here.

How the values were obtained:
Candida parapsilosis = experiment: Antifungal activity against Candida parapsilosis ATCC 22019 after 48 hrs by CLSI method; assay type: functional, organism-based; details: Lodderomyces parapsilosis, ATCC 22019, 48 h
In short: (§1)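 Yeast suspensions made from 3-5 colonies off 24-72 h SD agar plates in saline. They were diluted by OD630 standard curve in RPMI 1640 (0.2% dextrose, 0.03% glutamine, 0.165 M MOPS, pH 7.0) to 1.5 × 10³ CFU/ml. Twofold dilutions (11 concentrations, 20% DMSO-saline) run in duplicate. OD530 read before and after 35°C, 48 h. Line values are top test concentrations; no-growth endpoints give MIC/MFC.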

[1] = test system: Trichophyton mentagrophytes; experiment: Antifungal activity against Trichophyton mentagrophytes ATCC MYA-4439 by CLSI method; assay type: functional, organism-based
In short: (§2)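 Growth scraped from 1- to 6-week-old potato dextrose slants and filtered through Miracloth. Diluted in 5% Alamar blue-RPMI 1640 (MOPS pH 7.0) to 2.7 × 10⁴ CFU/ml. Eleven twofold dilutions in duplicate. Fluorescence at 544 nm excitation/590 nm emission read before and after 35°C, 5 days. IC50 fitted from percent growth. MIC taken as no detectable growth; MFC from clear or blue wells plated on PD agar.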

Candida albicans [2] = experiment: Antifungal activity against Candida albicans ATCC 200955 after 48 hrs by CLSI method; assay type: functional, organism-based; details: ATCC 200955, 48 h
In short: (§3)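 CLSI broth microdilution. Colonies from 24–72 h SD agar suspended in saline and sized by OD630 standard curve. Inoculum 1.5 × 10³ CFU/ml (final) in RPMI 1640 (0.2% dextrose, 0.03% glutamine, 0.165 M MOPS, pH 7.0). Twofold dilutions (11 levels) from 20% DMSO-saline, in duplicate. 35°C for 48 h, OD530 read before and after. IC50 fitted from % growth. MIC: no detectable growth. MFC: subculture onto SD agar.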

[3] = test system: Trichophyton mentagrophytes; experiment: Antifungal activity against Trichophyton mentagrophytes ATCC 9533 by CLSI method; assay type: functional, organism-based; in short: as §2
Cryptococcus neoformans [4] = experiment: Antifungal activity against Cryptococcus neoformans ATCC 90113 after 72 hrs by CLSI method; assay type: functional, organism-based; details: ATCC 90113, 72 h
In short: (§4)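 SD broth replaced RPMI because growth in RPMI was poor; other CLSI conditions were kept. Inoculum was 1.5 × 10³ CFU/ml from colonies on SD agar, checked by plating. Twofold serial dilutions (11 concentrations) in 20% DMSO-saline were tested in duplicate. OD530 was read before and after incubation at 35°C for 72 h. Percent growth gave IC50; the MIC is the lowest concentration with no detectable growth.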

Nakaseomyces glabratus = experiment: Antifungal activity against Candida glabrata ATCC 90030 after 48 hrs by CLSI methodCandida glabrata; assay type: functional, organism-based; details: ATCC 90030, 48 h
In short: (§5)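 Candida inocula came from 24–72-h SD agar colonies suspended in saline. They were diluted by OD630 standard curve into RPMI 1640 (0.2% dextrose, 0.03% glutamine, 0.165 M MOPS, pH 7.0) to 1.5 × 10³ CFU/ml. Compounds were run as 11 twofold dilutions in 20% DMSO-saline, in duplicate, at 35°C for 48 h, with OD530 read before and after. Percent growth at the top concentration, IC50, MIC, and MFC (SD agar plating) were derived.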

Candida albicans [5] = experiment: Antifungal activity against Candida albicans ATCC 60193 after 48 hrs by CLSI method; assay type: functional, organism-based; details: ATCC 60193, 48 h; in short: as §3
Aspergillus flavus [6] = experiment: Antifungal activity against Aspergillus flavus ATCC 204304 after 48 h by CLSI method; details: ATCC 204304, 48 h
Cryptococcus neoformans [7] = experiment: Antifungal activity against Cryptococcus neoformans ATCC 66031 after 72 hrs by CLSI method; assay type: functional, organism-based; details: ATCC 66031, 72 h; in short: as §4
Candida tropicalis = experiment: Antifungal activity against Candida tropicalis ATCC 750 after 48 hrs by CLSI method; assay type: functional, organism-based; details: ATCC 750, 48 h; in short: as §1
Aspergillus niger [8] = experiment: Antifungal activity against Aspergillus niger ATCC 16404 after 48 h by CLSI method; details: ATCC 16404, 48 h
Trichophyton rubrum [9] = experiment: Antifungal activity against Trichophyton rubrum ATCC MYA-4438 by CLSI method; assay type: functional, organism-based; in short: as §2
Candida albicans [10] = experiment: Antifungal activity against Candida albicans ATCC 14053 after 48 hrs by CLSI method; assay type: functional, organism-based; details: ATCC 14053, 48 h; in short: as §3
Candida albicans [11] = experiment: Antifungal activity against Candida albicans ATCC 32354 after 48 hrs by CLSI method; assay type: functional, organism-based; details: ATCC 32354, 48 h; in short: as §3
Aspergillus fumigatus [12] = experiment: Antifungal activity against Aspergillus fumigatus ATCC 204305 after 48 h by CLSI method; details: ATCC 204305, 48 h
Aspergillus flavus [13] = experiment: Antifungal activity against Aspergillus flavus ATCC 204304 at 10.8 uM after 48 hrs by CLSI method; assay type: functional, organism-based
Candida albicans [14] = experiment: Antifungal activity against Fluconazole resistant Candida albicans clinical isolate 17 after 48 hrs by CLSI method; assay type: functional, organism-based; in short: as §3
Aspergillus niger [15] = experiment: Antifungal activity against Aspergillus niger ATCC 16404 at 10.8 uM after 48 hrs by CLSI method; assay type: functional, organism-based
Pichia kudriavzevii = experiment: Antifungal activity against Candida krusei ATCC 6258 after 48 hrs by CLSI method; assay type: functional, organism-based; details: ATCC 6258, 48 h; in short: as §5
Candida albicans [16] = experiment: Antifungal activity against Fluconazole resistant Candida albicans clinical isolate 1 after 48 hrs by CLSI method; assay type: functional, organism-based; in short: as §3
Trichophyton rubrum [17] = experiment: Antifungal activity against Trichophyton rubrum ATCC 10218 by CLSI method; assay type: functional, organism-based; in short: as §2
Aspergillus fumigatus [18] = experiment: Antifungal activity against Aspergillus fumigatus ATCC 90906 after 48 h by CLSI method; details: ATCC 90906, 48 h
Candida albicans [19] = experiment: Antifungal activity against Candida albicans ATCC 90028 after 48 hrs by CLSI method; assay type: functional, organism-based; details: ATCC 90028, 48 h; in short: as §3

C[C@@H]1[C@H](O)[C@@H](C)/C=C/C=C/C=C/C=C/C=C/C=C/C=C/[C@H](O[C@@H]2O[C@H](C)[C@@H](O)[C@H](N)[C@@H]2O)C[C@@H]2O[C@](O)(C[C@@H](O)C[C@@H](O)[C@H](O)CC[C@@H](O)C[C@@H](O)CC(=O)O[C@H]1C)C[C@H](O)[C@H]2C(=O)O [AMPHOTERICIN B]
IC50 (Candida parapsilosis): 300 nM | MFC (Candida parapsilosis): 5.4 µM (≈ 4.99 µg/mL) | MIC (Candida parapsilosis): 2 µM (≈ 1.85 µg/mL) | IC50 [1]: 900 nM | MFC [1]: 1.4 µM (≈ 1.29 µg/mL) | MIC [1]: 1.4 µM (≈ 1.29 µg/mL) | IC50 (Candida albicans [2]): 600 nM | MFC (Candida albicans [2]): 2.7 µM (≈ 2.5 µg/mL) | MIC (Candida albicans [2]): 2.7 µM (≈ 2.5 µg/mL) | IC50 [3]: 600 nM | MFC [3]: 2.7 µM (≈ 2.5 µg/mL) | MIC [3]: 2 µM (≈ 1.85 µg/mL) | IC50 (Cryptococcus neoformans [4]): 300 nM | MFC (Cryptococcus neoformans [4]): 0.7 µM (≈ 0.647 µg/mL) | MIC (Cryptococcus neoformans [4]): 0.7 µM (≈ 0.647 µg/mL) | IC50 (Nakaseomyces glabratus): 400 nM | MFC (Nakaseomyces glabratus): 1.4 µM (≈ 1.29 µg/mL) | MIC (Nakaseomyces glabratus): 1.4 µM (≈ 1.29 µg/mL) | IC50 (Candida albicans [5]): 200 nM | MFC (Candida albicans [5]): 1.4 µM (≈ 1.29 µg/mL) | MIC (Candida albicans [5]): 1 µM (≈ 0.924 µg/mL) | IC50 (Aspergillus flavus [6]): 1500 nM | MIC (Aspergillus flavus [6]): 2.7 µM (≈ 2.5 µg/mL) | IC50 (Cryptococcus neoformans [7]): 80 nM | MFC (Cryptococcus neoformans [7]): 0.34 µM (≈ 0.314 µg/mL) | MIC (Cryptococcus neoformans [7]): 0.34 µM (≈ 0.314 µg/mL) | IC50 (Candida tropicalis): 300 nM | MFC (Candida tropicalis): 1.4 µM (≈ 1.29 µg/mL) | MIC (Candida tropicalis): 1 µM (≈ 0.924 µg/mL) | IC50 (Aspergillus niger [8]): 900 nM | MIC (Aspergillus niger [8]): 2 µM (≈ 1.85 µg/mL) | IC50 (Trichophyton rubrum [9]): 600 nM | MFC (Trichophyton rubrum [9]): 5.4 µM (≈ 4.99 µg/mL) | MIC (Trichophyton rubrum [9]): 1.4 µM (≈ 1.29 µg/mL) | MFC (Candida albicans [10]): 1.4 µM (≈ 1.29 µg/mL) | MIC (Candida albicans [10]): 1 µM (≈ 0.924 µg/mL) | MFC (Candida albicans [11]): 1.4 µM (≈ 1.29 µg/mL) | MIC (Candida albicans [11]): 1 µM (≈ 0.924 µg/mL) | IC50 (Aspergillus fumigatus [12]): 1200 nM | MFC (Aspergillus fumigatus [12]): 10.8 µM (≈ 9.98 µg/mL) | MIC (Aspergillus fumigatus [12]): 2 µM (≈ 1.85 µg/mL) | Activity (Aspergillus flavus [13]): inactive | IC50 (Candida albicans [14]): 200 nM | MFC (Candida albicans [14]): 1.4 µM (≈ 1.29 µg/mL) | MIC (Candida albicans [14]): 1 µM (≈ 0.924 µg/mL) | Activity (Aspergillus niger [15]): inactive | MFC (Pichia kudriavzevii): 2.7 µM (≈ 2.5 µg/mL) | MIC (Pichia kudriavzevii): 2 µM (≈ 1.85 µg/mL) | IC50 (Candida albicans [16]): 200 nM | MFC (Candida albicans [16]): 1.4 µM (≈ 1.29 µg/mL) | MIC (Candida albicans [16]): 1 µM (≈ 0.924 µg/mL) | IC50 (Trichophyton rubrum [17]): 600 nM | MFC (Trichophyton rubrum [17]): 1.4 µM (≈ 1.29 µg/mL) | MIC (Trichophyton rubrum [17]): 1.4 µM (≈ 1.29 µg/mL) | IC50 (Aspergillus fumigatus [18]): 900 nM | MFC (Aspergillus fumigatus [18]): 2.7 µM (≈ 2.5 µg/mL) | MIC (Aspergillus fumigatus [18]): 1.4 µM (≈ 1.29 µg/mL) | MFC (Candida albicans [19]): 1.4 µM (≈ 1.29 µg/mL) | MIC (Candida albicans [19]): 1 µM (≈ 0.924 µg/mL)
